Converted amounts (≈) assume the structure as drawn.
Tests used:
[1] = system: RNAP holoenzyme; details: cited from earlier work
[2] = system: human erythrocytes; assay: In vitro hemolysis assay; format: cell-based; details: 0.1, 1, and 10 μg/mL, 37 °C, 45 min, PBS pH 7.4
Method in brief: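 Human whole-blood erythrocytes were pelleted at 500g, 4 °C, 5 min, washed in 150 mM NaCl, resuspended in PBS pH 7.4 and diluted 40×. They were mixed 4:1 with drug solution in PBS containing 0.5% DMSO, giving final 0.1, 1 or 10 μg/mL, and held 45 min at 37 °C (n = 6). Controls were 1% v/v Triton X-100 and PBS. After spinning at 500g for 10 min, supernatant A540 was read and % lysis was normalized to the controls.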

[3] = biological target: E. coli core RNAP with σ^70 (Escherichia coli, UniProt P0A8T7); assay: In vitro transcription initiation assay; format: biochemical; details: σ^70, λ PR promoter template, 26-mer RNA
[4] = system: S. pneumoniae ATCC 49619; assay: MIC by broth microdilution; format: cell-based, Streptococcus pneumoniae; details: S. pneumoniae ATCC 49619, broth microdilution, 20 h at 37 °C
[5] = system: S. aureus; assay: Time-kill kinetics, S. aureus; format: cell-based, Staphylococcus aureus; details: over 6 h, even at 16 MIC
Method in brief: (§1)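 S. aureus was grown in MHB; S. agalactiae and S. pneumoniae in BHI with 5% CO₂. Incubation was 37 °C, 200 rpm. Samples taken at 0, 2, 4 and 6 h were serially diluted 10-fold and plated. CFU/mL was counted after overnight incubation at 37 °C, 5% CO₂. Triplicates.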

[6] = system: S. agalactiae (GBS); assay: Time-kill kinetics, S. agalactiae; format: cell-based, Streptococcus agalactiae; details: over 6 h, even at 16 MIC
Method in brief: as §1

[7] = system: S. pneumoniae; assay: Time-kill kinetics, S. pneumoniae; format: cell-based, Streptococcus pneumoniae
Method in brief: as §1

[8] = system: S. pneumoniae ATP production; assay: ATP production of S. pneumoniae cells; format: cell-based, Streptococcus pneumoniae; details: at 1/4 MIC
[9] = system: pneumolysin; assay: Pneumolysin secretion, Western blot of culture supernatant; format: cell-based, Streptococcus pneumoniae; details: overnight culture of S. pneumoniae at 1/2 and 1/4 MIC, versus drug-free control
Method in brief: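 S. pneumoniae cultured overnight in BHI without agitation, with or without serially diluted test compound; rifampicin and ceftriaxone controls at 2–0.002 μg/mL; 16–20 h. […] Western blot on PVDF, 5% milk/TBST block, rabbit polyclonal anti-pneumolysin 1:1000, overnight at 4 °C.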

[10] = system: S. aureus ATCC 29213 cells; assay: Cell content quantification of major macromolecules; format: cell-based, Staphylococcus aureus; details: S. aureus ATCC 29213, 1/4 and 1/8 MIC, versus no-drug control
Method in brief: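 A master culture of S. aureus ATCC 29213 was inoculated at OD₆₀₀ 0.1 and grown at 37 °C, 200 rpm to OD₆₀₀ 0.2. It was then split into aliquots with test compound or rifampicin at 1/4 and 1/8 MIC, plus an untreated aliquot. Cells were harvested at OD₆₀₀ 0.6 with volumes normalized, then pelleted. DNA, RNA and protein were kit-extracted. DNA and RNA were measured by Qubit BR fluorometric assays and protein by BCA. Triplicates.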

[11] = system: B. subtilis BS1048 (RNAP β′-GFP); assay: Confocal microscopy of RNAP-GFP localization; format: cell-based, Bacillus subtilis; details: B. subtilis BS1048, at 1/2 MIC, 15 min
Method in brief: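 2.5 μL culture placed on fresh 1.2% agarose pad under coverslip; imaged by confocal microscopy (63×/1.3 oil objective, mercury metal halide lamp).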

[12] = system: Gram-positive pathogens; assay: MIC against other Gram-positive pathogens; format: cell-based
Method in brief: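 Broth microdilution followed CLSI, in cation-adjusted Mueller–Hinton broth or BHI where indicated. Twofold dilutions ran from 256 to 0.5 μg/mL, with inoculum ~5 × 10⁵ CFU/mL and 20 h incubation at 37 °C. Panel strains were ATCC Gram-positive strains (Enterococcus, S. aureus, streptococci, staphylococci). MIC was the lowest concentration with no visible growth. At least duplicates.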

[13] = Solubility under the conditions of the CH–σ assay; format: physicochemical; details: conditions of the CH–σ protein complementation assay

Sequence of E. coli core RNAP with σ^70 (P0A7Z4 whole entry): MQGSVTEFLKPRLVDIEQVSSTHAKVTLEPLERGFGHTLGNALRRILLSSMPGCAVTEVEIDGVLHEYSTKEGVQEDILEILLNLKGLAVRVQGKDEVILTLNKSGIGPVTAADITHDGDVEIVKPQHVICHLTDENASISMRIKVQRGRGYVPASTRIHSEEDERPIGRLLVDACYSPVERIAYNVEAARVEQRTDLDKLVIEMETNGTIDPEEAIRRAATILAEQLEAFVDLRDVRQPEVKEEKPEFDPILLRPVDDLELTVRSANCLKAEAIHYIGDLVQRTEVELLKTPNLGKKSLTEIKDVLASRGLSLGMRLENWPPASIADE
Sequence of E. coli core RNAP with σ^70 (P0A8T7 whole entry): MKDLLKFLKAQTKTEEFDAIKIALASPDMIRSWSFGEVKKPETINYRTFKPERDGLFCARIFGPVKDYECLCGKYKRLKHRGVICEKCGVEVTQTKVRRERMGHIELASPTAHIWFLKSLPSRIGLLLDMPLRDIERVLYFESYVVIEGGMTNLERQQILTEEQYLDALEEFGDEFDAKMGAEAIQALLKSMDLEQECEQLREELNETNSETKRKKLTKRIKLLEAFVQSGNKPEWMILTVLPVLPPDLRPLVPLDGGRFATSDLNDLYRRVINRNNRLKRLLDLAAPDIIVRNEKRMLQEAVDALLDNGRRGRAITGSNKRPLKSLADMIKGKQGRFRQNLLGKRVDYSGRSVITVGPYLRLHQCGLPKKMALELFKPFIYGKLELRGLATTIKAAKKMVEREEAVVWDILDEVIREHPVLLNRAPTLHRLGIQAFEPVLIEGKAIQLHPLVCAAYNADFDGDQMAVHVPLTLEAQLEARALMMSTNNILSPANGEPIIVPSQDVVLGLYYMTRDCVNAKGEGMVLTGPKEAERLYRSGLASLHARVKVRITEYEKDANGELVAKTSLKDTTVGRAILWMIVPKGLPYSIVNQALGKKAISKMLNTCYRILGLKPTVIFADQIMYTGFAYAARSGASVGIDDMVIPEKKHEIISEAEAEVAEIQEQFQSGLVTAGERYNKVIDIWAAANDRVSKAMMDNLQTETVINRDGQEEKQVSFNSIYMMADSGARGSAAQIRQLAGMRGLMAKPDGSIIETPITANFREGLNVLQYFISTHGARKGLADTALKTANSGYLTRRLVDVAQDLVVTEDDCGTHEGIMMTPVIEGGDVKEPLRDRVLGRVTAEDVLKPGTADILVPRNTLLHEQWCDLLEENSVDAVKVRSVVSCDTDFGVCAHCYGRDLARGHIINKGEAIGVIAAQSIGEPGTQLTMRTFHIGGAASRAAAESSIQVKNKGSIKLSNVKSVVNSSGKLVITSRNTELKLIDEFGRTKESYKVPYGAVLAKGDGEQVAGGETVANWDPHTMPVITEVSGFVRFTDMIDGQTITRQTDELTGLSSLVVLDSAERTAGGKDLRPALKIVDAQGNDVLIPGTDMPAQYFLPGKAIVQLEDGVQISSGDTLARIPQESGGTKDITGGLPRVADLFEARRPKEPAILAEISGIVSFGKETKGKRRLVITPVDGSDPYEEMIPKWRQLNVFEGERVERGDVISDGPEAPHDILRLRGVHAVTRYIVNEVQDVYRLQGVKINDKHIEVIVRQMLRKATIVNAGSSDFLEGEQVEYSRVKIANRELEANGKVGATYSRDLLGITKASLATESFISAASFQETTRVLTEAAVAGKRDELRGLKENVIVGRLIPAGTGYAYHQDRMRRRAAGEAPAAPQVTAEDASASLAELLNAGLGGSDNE
Sequence of E. coli core RNAP with σ^70 (P0A800 whole entry, further chain): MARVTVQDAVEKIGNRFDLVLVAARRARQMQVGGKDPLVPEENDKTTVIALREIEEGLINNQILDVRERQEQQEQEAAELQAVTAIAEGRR
Sequence of E. coli core RNAP with σ^70 (P0A8V2 whole entry, further chain): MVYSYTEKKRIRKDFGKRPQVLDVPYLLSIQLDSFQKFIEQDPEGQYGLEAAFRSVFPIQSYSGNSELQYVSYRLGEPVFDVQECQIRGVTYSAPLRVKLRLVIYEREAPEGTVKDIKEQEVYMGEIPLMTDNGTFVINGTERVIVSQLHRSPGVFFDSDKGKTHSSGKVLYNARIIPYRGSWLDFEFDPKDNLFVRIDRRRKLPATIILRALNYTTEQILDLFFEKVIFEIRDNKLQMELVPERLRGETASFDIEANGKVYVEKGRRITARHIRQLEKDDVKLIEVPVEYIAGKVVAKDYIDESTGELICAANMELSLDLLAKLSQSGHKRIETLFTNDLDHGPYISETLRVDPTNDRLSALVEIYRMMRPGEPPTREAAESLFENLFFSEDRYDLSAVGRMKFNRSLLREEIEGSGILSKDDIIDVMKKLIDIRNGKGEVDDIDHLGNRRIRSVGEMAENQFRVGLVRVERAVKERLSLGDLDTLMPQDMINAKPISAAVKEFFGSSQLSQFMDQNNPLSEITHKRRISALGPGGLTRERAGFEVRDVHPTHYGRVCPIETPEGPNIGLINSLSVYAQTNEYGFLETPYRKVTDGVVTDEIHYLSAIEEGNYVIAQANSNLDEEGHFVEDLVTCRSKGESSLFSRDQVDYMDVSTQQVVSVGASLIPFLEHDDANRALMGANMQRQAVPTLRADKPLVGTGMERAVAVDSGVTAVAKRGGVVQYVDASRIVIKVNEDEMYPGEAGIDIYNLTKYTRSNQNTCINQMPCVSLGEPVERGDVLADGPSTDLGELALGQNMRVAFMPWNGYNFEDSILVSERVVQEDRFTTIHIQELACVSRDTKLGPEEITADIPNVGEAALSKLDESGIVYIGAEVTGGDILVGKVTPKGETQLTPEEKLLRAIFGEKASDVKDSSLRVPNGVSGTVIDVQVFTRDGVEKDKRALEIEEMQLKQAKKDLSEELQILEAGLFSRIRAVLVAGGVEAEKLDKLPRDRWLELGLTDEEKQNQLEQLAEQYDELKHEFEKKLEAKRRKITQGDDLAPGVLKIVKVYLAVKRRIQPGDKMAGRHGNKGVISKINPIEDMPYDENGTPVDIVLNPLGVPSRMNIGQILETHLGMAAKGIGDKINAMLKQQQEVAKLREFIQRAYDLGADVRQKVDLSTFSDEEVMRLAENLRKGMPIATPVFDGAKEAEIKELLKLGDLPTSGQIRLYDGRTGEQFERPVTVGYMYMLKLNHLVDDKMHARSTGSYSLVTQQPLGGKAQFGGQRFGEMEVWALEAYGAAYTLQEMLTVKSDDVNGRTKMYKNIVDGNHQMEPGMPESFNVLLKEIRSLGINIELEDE

Question: Which “RNAP holoenzyme formation and RNA synthesis in vitro” value [1] does the source give for `Nc1ccccc1Sc1ccc(C(=O)c2ccccc2C(=O)O)cc1[N+](=O)[O-]` [Compound 1, 2-(4-((2-Aminophenyl)thio)-3-nitrobenzoyl)benzoic acid] here?
Answer: The value was “inhibited”.

Question: For `O=C(O)c1ccccc1C(=O)c1ccc(Sc2ccc(Cl)c(Cl)c2)c([N+](=O)[O-])c1` [Compound 13, 2-(4-((3,4-dichlorophenyl)thio)-3-nitrobenzoyl)benzoic acid], which “hemolytic value (% of lysis)” value [2] is on record?
Answer: The value was under 10%.

Question: What about the “inhibition of transcription (RNA synthesis) in vitro” value [3] of the same compound?
Answer: Its value is “inhibited transcription”.

Question: Which MIC [4] does the source give for `O=C(Nc1ccccc1C(=O)O)c1ccc(Sc2ccc(Cl)c(Cl)c2)c([N+](=O)[O-])c1` [Compound 41, 2-(4-((3,4-Dichlorophenyl)thio)-3-nitrobenzamido)benzoic Acid] here?
Answer: The MIC was “lost activity completely”.

Question: With `O=C(O)c1ccccc1NCc1ccc(Sc2ccc(Cl)c(Cl)c2)c([N+](=O)[O-])c1` [Compound 43, 2-((4-((3,4-Dichlorophenyl)thio)-3-nitrobenzyl)amino)benzoic Acid] as the compound, how does the “hemolytic value (% of lysis)” value [2] read?
Answer: The value was under 10%.

Question: With `O=C(O)c1ccc(Cl)c(NCc2ccc(Sc3ccc(Cl)c(Cl)c3)c([N+](=O)[O-])c2)c1` [Compound 45, 4-Chloro-3-((4-((3,4-dichlorophenyl)thio)-3-nitrobenzyl)amino)-benzoic Acid] as the compound, how does the “hemolytic value (% of lysis)” value [2] read?
Answer: Its value is under 10%.

Question: With `O=C(O)c1ccc(Cl)cc1NCc1ccc(Sc2ccc(Cl)c(Cl)c2)c([N+](=O)[O-])c1` [Compound 54, 4-Chloro-2-((4-((3,4-dichlorophenyl)thio)-3-nitrobenzyl)amino)-benzoic Acid] as the compound, how does the “inhibition of transcription (RNA synthesis) in vitro” value [3] read?
Answer: The value was “much more potent inhibition”.

Question: And the time-kill profile [5]?
Answer: The time-kill profile was “largely bacteriostatic”.

Question: And the time-kill profile [6]?
Answer: Its time-kill profile is “largely bacteriostatic”.

Question: What about the time-kill profile ([7]; at 1 MIC) of the same compound?
Answer: Its time-kill profile is “largely bacteriostatic”.

Question: What about the “decrease in cell count” value ([7]; at higher concentrations (4 and 16 MICs)) of the same compound?
Answer: Its value is “ca. 2 fold log10 decrease”.

Question: What about the ATP production rate [8] of the same compound?
Answer: Its ATP production rate is “significant decrease”.

Question: And the “pneumolysin levels in culture supernatant” value (from here on “pneumolysin levels”) [9]?
Answer: The value was “substantial decrease”.

Question: And the “total RNA levels” value [10]?
Answer: The value was “reduction”.

Question: What about the “total levels of DNA” value [10] of the same compound?
Answer: Its value is “remained mostly unaffected”.

Question: What about the total protein levels [10] of the same compound?
Answer: Its total protein levels is “Reduction”.

Question: What about the RNAP-GFP localization [11] of the same compound?
Answer: The RNAP-GFP localization was “delocalization of the fluorescence from the nucleoid”.

Question: What about the MIC [12] of the same compound?
Answer: Its MIC is 1 to 2 µg/mL (≈ 2.07 to 4.13 µM).

Question: What about the “solubility under the testing conditions” value [13] of the same compound?
Answer: Its value is “insolubility under the testing conditions”.

Question: Which “pneumolysin levels” value [9] does the source give for `CO/N=C(\C(=O)N[C@@H]1C(=O)N2C(C(=O)O)=C(CSc3nc(=O)c(O)nn3C)CS[C@H]12)c1csc(N)n1` [ceftriaxone] here?
Answer: Its value is “increased”.

Question: Which “pneumolysin levels” value [9] does the source give for `CO[C@H]1/C=C/O[C@@]2(C)Oc3c(C)c(O)c4c(O)c(c(/C=N/N5CCN(C)CC5)c(O)c4c3C2=O)NC(=O)/C(C)=C\C=C\[C@H](C)[C@H](O)[C@@H](C)[C@@H](O)[C@@H](C)[C@H](OC(C)=O)[C@@H]1C` [rifampicin, reference compound] here?
Answer: The value was “suppressed”.

Question: What about the “total RNA levels” value [10] of the same compound?
Answer: Its value is “reduced”.

Question: And the “total levels of DNA” value [10]?
Answer: The value was “remained mostly unaffected”.

From publication PMC8091929 (Journal of medicinal chemistry, 2020)
